# Screens as filed in PubChem.
# Most compounds without a hit are left out; they make up all but 5.2% or so of the library.
# NS3 helicase inh = inhibitors of Hepatitis C virus NS3 helicase. NS3 helicase DNA unwinding, Cy5 molecular beacon fluorescence. inhibition, % at 10.9 µM. 290,000 tested, 0.56% active;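 active = inhibition above the mean of all tested compounds plus 3 SD, set per campaign, cut at about 35% in these data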;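 also: 0% = DMSO wells and 100% = thioflavine S control wells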
#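 System: HCV NS3 helicase fragment; control set: DMSO and thioflavine S; technique: Cy5 fluorescence at 0 and 60 min, beacon hairpin quenching; reagent: beacon DNA duplex substrate plus ATP; replicates: singlicate; schedule: 1 h reaction at 25 °C, ATP-initiated; medium: MOPS buffer pH 6.5 with MgCl2, DTT, Tween20, BSA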
# EBNA-1 inh = blocks EBNA-1 binding to DNA; EBNA-1 DNA binding, fluorescence polarization; inhibition, % at 14.8 µM; 300,000 tested, 0.34% active; AID 1950; in the data active = inhibition above about 28%
# PfM18AAP inh-1 = blocks P. falciparum M18 aspartyl aminopeptidase. recombinant PfM18AAP, H-Glu-NHMec fluorogenic cleavage. 290,000 tested, 1.2% active. inhibition, % at 7.35 µM;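 active = inhibition above the campaign mean inhibition over all tested compounds plus 3 SD, cut at about 28% in these data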;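 also: 0% = plate median of test compound wells and 100% = 2 mM ZnCl2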
# ZTA counter = ZTA (EBV) inhibition in EBNA-1 counter-screen; ZTA-DNA binding, fluorescence polarization; inhibition, % at 11 µM; 320,000 tested, 0.15% active; in the data active = inhibition above about 33%
# Target sequence (P03206 whole entry, looked up): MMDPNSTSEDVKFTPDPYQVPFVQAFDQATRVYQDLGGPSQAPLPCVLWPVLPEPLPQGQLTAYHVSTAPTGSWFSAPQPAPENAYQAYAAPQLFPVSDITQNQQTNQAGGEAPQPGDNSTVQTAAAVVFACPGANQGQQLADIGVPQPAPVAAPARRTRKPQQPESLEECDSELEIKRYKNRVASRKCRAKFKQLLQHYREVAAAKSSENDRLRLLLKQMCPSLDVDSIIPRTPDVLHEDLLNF
# ALR H2O2 inh = human ALR oxidase inhibition via reduced H2O2; 290,000 tested, 3.8% active; purified ALR, DTT oxidation, H2O2 HRP-luminol luminescence; AID 485317; inhibition, % (test concentration not listed); P55789;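 active = mean replicate inhibition above about 79%, with every replicate also reaching it, limit read from the data; inconclusive = only one of the two criteria met; inactive = mean below limit and not every replicate reaching it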
# Target sequence (P55789 whole entry, looked up): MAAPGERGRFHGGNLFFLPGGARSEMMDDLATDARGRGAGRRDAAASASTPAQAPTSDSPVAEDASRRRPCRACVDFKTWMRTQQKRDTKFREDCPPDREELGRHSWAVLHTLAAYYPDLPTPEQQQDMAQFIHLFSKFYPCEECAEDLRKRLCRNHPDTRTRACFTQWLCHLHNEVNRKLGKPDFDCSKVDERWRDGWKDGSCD
# HCV core dimer = blocks dimerization of HCV core protein; TR-FRET GST/Flag-core106 dimerization, 1536-well; inhibition, % at 5 µM; 300,000 tested, 0.33% active;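 active = inhibition above the mean of all tested compounds plus 3 SD, set per screening campaign, cut at about 45% in these data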
#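 test system = GST/Flag-tagged HCV core106 proteins | probe or stimulus = Eu donor and XL665 acceptor anti-tag antibodies | times = compound-protein-antibody incubation 4 h at 22.5 °C | signal = TR-FRET, excitation 340 nm, emission 617 and 671 nm | measure = percent inhibition of core106 dimerization signal | controls = wells lacking GST-core106 and wells with excess unlabelled core106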
# PfM18AAP inh-2 = confirmation of Plasmodium falciparum M18 aspartyl aminopeptidase inhibitors | shares compounds with PfM18AAP inh-1 | recombinant PfM18AAP, H-Glu-NHMec fluorogenic cleavage | inhibition, % at 7.35 µM | 2,400 tested, 28% active;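 active = mean inhibition over replicate wells above the hit cutoff set for the earlier primary screen, cut at about 29% in these data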;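 also: 0% = median of test compound wells and 100% = 2 mM ZnCl2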
# CTSL1 counter = counter-screen for PFM18AAP inhibitors: confirmation of human cathepsin L inhibitors. shares compounds with PfM18AAP inh-1. purified cathepsin L1, Z-Leu-Arg-MCA fluorescence. inhibition, % at 5.96 µM. 2,400 tested, under 10 active. AID 2178;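 active = average inhibition across replicates above the hit cutoff set in the earlier primary screen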;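 also: 0% = median of test compound wells and 100% = Z-Phe-Ala-diazomethylketone 1 µM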
# Starred values were filed as active, the others as inactive; ? = inconclusive; . = no result shown.
SMILES,NS3 helicase inh,EBNA-1 inh,PfM18AAP inh-1,ZTA counter,ALR H2O2 inh,HCV core dimer,PfM18AAP inh-2,CTSL1 counter
COc1ccccc1OS(=O)(=O)c1ccc(NC(C)=O)cc1,-0.9,-7.1,-5.1,-13.2,.,-0.2,.,.
CN(C1(C)CCS(=O)(=O)C1)S(=O)(=O)c1ccc2ccccc2c1 (centres undefined),.,-0.7,.,5.1,-8.4,-4.2,.,.
O=C(Nc1cc(Cl)ccc1Cl)Nn1cnnc1,-3.1,.,87.5*,.,-8.8,.,89.4*,4.7
CCCCNC(=O)NC1(C(F)(F)F)Oc2ccccc2O1,-4.6,-9.4,81.0*,-2.5,-5.9,-6.3,-26.1,-6.7
COc1cc(/C=N/Nc2ccc(S(N)(=O)=O)cc2[N+](=O)[O-])cc(OC)c1O,0.0,-5.0,45.4*,0.4,28.8,-25.5,13.5,3.4
Cc1cc(/C=C2/C(=N)N3C(c4ccccc4)=CSC3=NC2=O)c(C)n1-c1ccccc1,15.3,-1.5,-0.3,15.0,-4.4,44.9,.,.
COCCOC(=O)c1c(C)n(C)c2ccc(OC(=O)c3c(OC)cccc3OC)cc12,-15.3,-2.5,36.1*,6.6,-3.8,-11.6,-12.7,-7.5
CCOC(=O)c1c(-c2ccc(OC)cc2)csc1/N=C/C1=C(O)CCCC1=O,22.4,0.1,36.9*,-17.3,.,-5.2,-29.9,3.8
Nc1ccccc1Sc1nc2ccccc2[nH]1,4.7,-7.3,25.3,-6.5,12.5,-16.7,.,.
C/C(CC(=O)Nc1ccc2c(c1)OCO2)=N\NC(=O)C(c1ccccc1)c1ccccc1,2.4,2.0,0.7,3.2,-2.4,-6.8,.,.
CCc1nc(SCC(=O)c2ccc3c(c2)OCCO3)c2ccccc2n1,-89.3,10.1,6.9,7.9,.,-16.1,.,.
Nc1cc(C(=O)OCC(=O)N2CCC(Cc3ccccc3)CC2)ccc1Cl,.,.,.,6.1,16.8,.,.,.
Cc1ccc2c(c1)sc(-c1ccc(N(C)C)cc1)[n+]2C,6.9,5.7,20.6,-5.5,42.8,-12.3,.,.
O=C(O)c1ccccc1C(=O)Nn1cnnc1,6.4,8.2,37.5*,-7.1,-6.8,1.3,35.9*,-2.5
CCn1cc(CNC(=O)c2cc(COc3ccc(F)cc3F)on2)cn1,1.8,-6.5,2.1,-4.7,3.2,-1.9,.,.
Cc1ccc(Nc2nc(-c3ccc(O)c(O)c3)cs2)nc1,26.1,.,62.8*,.,.,.,43.3*,1.8
Cc1nc2c(C)cccn2c1C(=O)N/N=C/c1ccccc1[N+](=O)[O-],-6.8,1.1,39.8*,-11.5,12.0,1.6,-40.7,-3.4
CC(=O)Nc1ccc(NC(=O)CSc2nc3[nH]ncc3c(=O)n2-c2ccccc2)cc1,-5.9,-0.1,48.7*,7.4,2.4,-9.6,1.0,-5.5
CCOc1ccc(C(=S)NC2CCCCC2)cc1OCC,-11.7,-6.3,36.8*,-0.8,33.2,-0.5,17.7,-3.0
COc1cccc(NC2SC(=O)N(c3ccccc3)C2=O)c1 (centres undefined),10.3,3.7,34.9*,1.2,-2.9,-2.1,-52.7,-3.3
Cc1noc(C)c1COc1ccc(C(=O)OCC(N)=O)cc1,1.8,7.7,-16.2,8.1,-2.6,-2.1,.,.
COc1ccc(-[n+]2c(C)cc(/C=C3\Sc4ccccc4N3C)cc2C)cc1,-33.3,-4.9,45.2*,-26.6,94.9*,-27.9,-24.8,0.6
CCN(CC)P(=O)(Nc1ccc([N+](=O)[O-])cc1)c1c(C)nn(CCC#N)c1NC(=O)c1ccc(Cl)cc1 (centres undefined),9.7,-2.5,57.5*,-17.6,.,-7.8,8.0,-0.6
COc1ccccc1NS(=O)(=O)c1ccc(NC(C)=O)cc1,10.2,10.0,67.8*,2.2,0.9,-0.9,-51.1,-1.5
CC1Sc2ccc(C(=O)O)cc2NC1=O (centres undefined),-2.6,6.5,44.4*,6.2,-0.8,-4.6,-59.8,-8.9
SMILES,NS3 helicase inh,EBNA-1 inh,PfM18AAP inh-1,ZTA counter,ALR H2O2 inh,HCV core dimer,PfM18AAP inh-2,CTSL1 counter
Cc1ccc(C(=O)Nn2cnnc2)cc1Cl,10.0,-16.5,47.1*,0.5,80.8*,-2.2,33.1*,1.0
CC1CCCCC12NC(=O)N(CC(=O)NCCc1ccccc1)C2=O (centres undefined),.,.,.,.,0.5,.,.,.
CN(CC(=O)Nc1n[nH]c(=S)s1)S(=O)(=O)c1cccc2cccnc12,17.7,2.8,51.5*,-8.4,35.7,8.8,20.8,-0.1
O=C(COc1cccc2cccnc12)NNC(=S)Nc1ccccc1,-1.8,-3.1,34.7*,-8.8,2.7,1.4,77.1*,0.5
CCN1C=C(Cc2cccs2)C2=C(C1)C(c1cccs1)C(C#N)=C(N)O2 (centres undefined),19.5,-3.7,12.5,-19.0,.,38.5,.,.
COC(=O)COc1ccc(C)cc1-n1nc2ccccc2n1,-1.7,-0.6,37.6*,2.1,.,0.4,-38.7,-5.1
COc1ccccc1N1CCN(C(=O)c2ccc(Cl)c(S(=O)(=O)N3CCOCC3)c2)CC1,-2.5,9.9,-11.9,6.8,10.8,-1.4,.,.
O=C(O)CCCCCN1C(=O)C(O)=C(C(=O)/C=C/c2ccccc2)C1c1ccc2c(c1)OCO2 (centres undefined),28.9,2.1,54.9*,10.1,1.0,8.1,-1.1,1.9
CCOC(=O)c1ccc(NC(=O)Nn2cnnc2)cc1,-3.1,.,72.4*,.,-7.1,.,64.1*,1.2
COc1c(C)oc2cc(O)ccc2c1=O,2.4,5.3,3.5,3.6,-1.8,0.1,.,.
CC(=O)c1ccc(NC(=S)N2CC(C)CC(C)C2)cc1 (centres undefined),-9.6,-8.6,1.8,9.4,0.4,1.7,.,.
CCCCC(=O)Nc1ccccc1N1CCN(c2ccccc2)CC1,3.1,2.2,-3.5,7.8,73.8,4.2,.,.
CC(C)(O)CC[C@H](OC(=O)c1ccccc1)[C@](C)(O)[C@H]1CC[C@@]2(O)C3=CC(=O)[C@@H]4C[C@@H](O)[C@H](O)C[C@]4(C)C3CC[C@]12C (some centres undefined),-20.4,4.2,-9.2,-6.6,-3.7,-0.4,.,.
N#Cc1c(/N=C/C=C/c2ccccc2)sc2c1CCCC2,6.4,1.2,34.9*,-3.0,.,0.0,-34.9,3.4
CC(C)n1cnc2c(=S)nc[nH]c21,-0.9,4.6,23.9,13.4,.,1.9,-45.9,5.0
CC1(C)CC(=O)C(C(=S)Nc2ccccc2)=C(NC2CC(C)(C)NC(C)(C)C2)C1,0.2,12.4,47.1*,-2.4,8.7,-4.3,-48.0,3.0
Cc1cc(NC(=O)c2ccccc2O)nc(C)n1,3.9,-7.5,2.1,4.6,-0.7,-0.3,.,.
O=C(O)/C=C/c1cn(-c2ccccc2)nc1-c1cc2ccccc2o1,-0.2,3.6,5.0,24.5,2.6,11.2,.,.
COc1ccc(CN(C)CC(=O)Nc2ccccc2C(=O)NC2CC2)cc1F,.,.,.,.,6.2,.,.,.
COc1ccc(CNC(=O)CCn2c(C)csc2=O)cc1,.,.,.,-5.6,-1.1,.,.,.
